Data published in ChEMBL document CHEMBL3351240, “Antinociceptive properties of physalins from Physalis angulata” (J Nat Prod, 2014).
Calls of active or inactive are those of the source.

Columns and labels:
[1] = system: Mus musculus; test: Antinociceptive activity in Swiss Webster mouse assessed as increase in reaction time at 100 mg/kg, ip measured after 3 hrs by tail flick test; type: functional, organism-based; set-up: dose 100 mg/kg
Method in brief: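 Mice habituated to restraint cylinder 20 min/day for 5 days; distal 2 cm of tail immersed in 48 ± 0.5 °C water; tail withdrawal latency measured before and after ip dosing (5% DMSO/saline vehicle); 10 s cutoff; n = 6; two-way ANOVA with Bonferroni.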

[2] = system: Mus musculus; test: Antinociceptive activity in Swiss Webster mouse assessed as inhibition of formalin-induced early phase pain response at 50 mg/kg, ip dosed 40 mins before formalin injection; type: functional, organism-based; set-up: dose 50 mg/kg
Method in brief: (§1)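 Mice acclimated 30 min in chamber, dosed ip 40 min before sc injection of 20 μL 2.5% formalin into dorsal hind paw; licking time of injected paw scored 0−10 min (early phase) and 10−30 min (late phase); n = 7−10; ANOVA with Tukey.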

[3] = system: Mus musculus; test: CNS toxicity in Swiss Webster mouse assessed as effect on motor performance at 100 mg/kg, ip after 40 mins by open field test; type: organism-based; set-up: dose 100 mg/kg, route intraperitoneal; settings: in vivo
Method in brief: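 Open-field test 40 min after ip dosing: mice placed singly in 40 × 60 × 50 cm box with 12 floor squares; squares crossed with all four paws counted over 3 min; n = 6; one-way ANOVA with Tukey.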

[4] = system: Mus musculus; test: Antiinflammatory activity in Swiss Webster mouse assessed as reduction in paw edema at 100 mg/kg, ip dosed 40 mins before CFA injection and measured 2 to 6 hrs post CFA stimulus; type: functional, organism-based; set-up: dose 100 mg/kg
Method in brief: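 Male Swiss Webster mice, ip pretreatment in 5% DMSO/saline 40 min before intraplantar CFA (20 μL, 1 mg/mL heat-killed M. tuberculosis). Paw volume measured by plethysmometer before and 2, 4, 6 h after CFA; edema expressed as percent increase in paw volume; n = 6 mice/group; two-way ANOVA with Bonferroni.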

[5] = system: Mus musculus; test: Antiinflammatory activity in Swiss Webster mouse assessed as reduction in hyperalgesia at 100 mg/kg, ip dosed 40 mins before CFA injection and measured 2 to 6 hrs post CFA stimulus; type: functional, organism-based; set-up: dose 100 mg/kg
Method in brief: (§2)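 Male Swiss Webster mice (22−28 g) given drug ip in 5% DMSO/saline (dexamethasone in 10% ethanol/saline) 40 min before 20 μL CFA (1 mg/mL heat-killed M. tuberculosis in paraffin oil/mannide monooleate) sc into right hind paw plantar region. Mechanical threshold by von Frey filaments, up−down method, at 2, 4 and 6 h; n = 6; two-way ANOVA with Bonferroni.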

[6] = system: Mus musculus; test: Antinociceptive activity in Swiss Webster mouse assessed as inhibition of acetic acid-induced abdominal constrictions at 25 to 100 mg/kg, ip dosed 40 mins before acetic acid injection; type: functional, organism-based; settings: Abdomen
Method in brief: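 Male Swiss Webster mice dosed ip (5% DMSO in saline vehicle) 40 min before ip acetic acid 0.8% v/v, 10 mL/kg; writhes (abdominal contraction with hind-limb stretching) counted over 0−30 min; mean writhing score, n = 10 per group; ANOVA with Tukey.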

[7] = system: Mus musculus; test: CNS toxicity in Swiss Webster mouse assessed as effect on motor performance at 100 mg/kg, ip after 40 mins by rotarod test; type: organism-based; set-up: dose 100 mg/kg, route intraperitoneal; settings: in vivo
Method in brief: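 Rota-rod test: 3 cm bar at 8 rpm; mice pre-selected 24 h earlier by remaining on bar for two consecutive 120 s periods; placed on rod 40 min after ip dosing; time on bar recorded up to 120 s; n = 6; one-way ANOVA with Tukey.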

[8] = system: Mus musculus; test: Antinociceptive activity in Swiss Webster mouse assessed as inhibition of formalin-induced late phase pain response at 50 mg/kg, ip dosed 40 mins before formalin injection; type: functional, organism-based; set-up: dose 50 mg/kg; method in brief: as §1
[9] = system: Mus musculus; test: Antinociceptive activity in Swiss Webster mouse assessed as increase in latency time at 100 mg/kg, ip measured after 0.5 to 2 hrs by hot plate test; type: functional, organism-based; set-up: dose 100 mg/kg
Method in brief: (§3)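 Hot plate held at 55 ± 1 °C; male Swiss Webster mice; reaction time to hind paw licking or jumping recorded before and after ip dosing (vehicle 5% DMSO in saline); data as difference from baseline; 10 s cutoff; n = 6; two-way ANOVA with Bonferroni.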

[10] = system: Mus musculus; test: Antiinflammatory activity in Swiss Webster mouse assessed as reduction in hyperalgesia at 2 mg/kg, ip dosed 40 mins before CFA injection and measured 2 to 6 hrs post CFA stimulus; type: functional, organism-based; set-up: dose 2 mg/kg
Method in brief: as §2, with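 “ip” for “ip in 5% DMSO/saline”, “ethanol in saline)” for “ethanol/saline)”, “4,” for “4 and”, “h. Mean ± SEM,” for “h;”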

[11] = system: Mus musculus; test: Reduction in TNFalpha level in Swiss Webster mouse 2 mg/kg, ip dosed 40 mins before CFA injection and measured 3 hrs post CFA stimulus by ELISA method; type: functional, organism-based; set-up: dose 2 mg/kg; settings: at 2 mg/kg
Method in brief: (§4)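 Mice dosed ip (dexamethasone in 10% ethanol in saline) 40 min before intraplantar CFA; paw skin removed under terminal halothane anesthesia, homogenized 100 mg/mL in PBS with 0.4 M NaCl, 0.05% Tween 20 and protease inhibitors, centrifuged 3000g 10 min, supernatant frozen −70 °C; cytokine by ELISA as pg/mL. n = 6; two-way ANOVA with Bonferroni.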

[12] = system: Mus musculus; test: Antiinflammatory activity in Swiss Webster mouse assessed as reduction in paw edema at 2 mg/kg, ip dosed 40 mins before CFA injection and measured 2 to 6 hrs post CFA stimulus; type: functional, organism-based; set-up: dose 2 mg/kg
Method in brief: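 Male Swiss Webster mice given drug ip (dexamethasone in 10% ethanol in saline) 40 min before intraplantar CFA (20 μL). Paw volume by plethysmometer before and after CFA, at 2, 4, 6 h; expressed as percent increase in paw volume. Mean ± SEM, n = 6; two-way ANOVA with Bonferroni.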

[13] = system: Mus musculus; test: Reduction in IL1-beta level in Swiss Webster mouse 2 mg/kg, ip dosed 40 mins before CFA injection and measured 3 hrs post CFA stimulus by ELISA method; type: functional, organism-based; set-up: dose 2 mg/kg; settings: at 2 mg/kg; method in brief: as §4
[14] = system: Mus musculus; test: Antinociceptive activity in Swiss Webster mouse assessed as inhibition of formalin-induced late phase pain response at 10 mg/kg, ip dosed 40 mins before formalin injection; type: functional, organism-based; set-up: dose 10 mg/kg
Method in brief: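 Mice acclimated 30 min, dosed ip 40 min before 20 μL 2.5% formalin sc into dorsal hind paw. Licking time of injected paw scored 10–30 min (late phase), mirror-aided observation. Mean ± SEM, n = 7−10; ANOVA with Tukey.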

[15] = system: Mus musculus; test: Antinociceptive activity in Swiss Webster mouse assessed as inhibition of acetic acid-induced abdominal constrictions at 10 mg/kg, ip dosed 40 mins before acetic acid injection; type: functional, organism-based; set-up: dose 10 mg/kg; settings: Abdomen
Method in brief: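 Male Swiss Webster mice dosed ip 40 min before ip acetic acid 0.8% v/v (10 mL/kg). Writhes (abdominal contraction with hind limb stretching) counted 0–30 min after injection in a glass cylinder. Mean writhing scores ± SEM, n = 10 per group; ANOVA with Tukey.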

[16] = system: Mus musculus; test: Antinociceptive activity in Swiss Webster mouse assessed as inhibition of formalin-induced late phase pain response at 25 to 100 mg/kg, ip dosed 40 mins before formalin injection; type: functional, organism-based; method in brief: as §1
[17] = system: Mus musculus; test: Antinociceptive activity in Swiss Webster mouse assessed as increase in latency time at 100 mg/kg, ip measured after 0.5 hrs by hot plate test; type: functional, organism-based; set-up: dose 100 mg/kg; method in brief: as §3

## C[C@]12C(=O)C=CC=C1[C@@H](O)C[C@@H]1[C@@H]2CC[C@@]2(O)C(=O)O[C@@]3(C)[C@H]4C[C@]5(C)[C@@H](CO[C@@]16O[C@]23[C@H]5C6=O)C(=O)O4 [PHYSALIN G]
[1]
  Activity: Active
[2]
  inhibition: Active
[3]
  Activity: Non-toxic
[4]
  inhibition: inactive
[5]
  inhibition: inactive
[6]
  inhibition: Dose-dependent effect
[7]
  Activity: Non-toxic
[8]
  inhibition: Active
[9]
  Activity: Active

## C[C@@H]1C[C@H]2[C@@H]3CCC4=CC(=O)C=C[C@]4(C)[C@@]3(F)[C@@H](O)C[C@]2(C)[C@@]1(O)C(=O)CO
[10]
  inhibition: Active
[11]
  inhibition: Active
[12]
  inhibition: Active
[13]
  inhibition: Active

## COc1ccc2c(c1)c(CC(=O)O)c(C)n2C(=O)c1ccc(Cl)cc1
[14]
  inhibition: Active
[15]
  inhibition: Active

## C[C@@]12C[C@H]3OC(=O)[C@@H]1CO[C@@]14O[C@]5([C@H]2C1=O)[C@@](O)(CC[C@H]1[C@H]4C[C@@H](O)[C@@]2(O)CC=CC(=O)[C@]12C)C(=O)O[C@@]35C [PHYSALIN D]
[16]
  inhibition: Active
[3]
  Activity: Non-toxic
[17]
  Activity: Active
[4]
  inhibition: inactive
[5]
  inhibition: inactive
[6]
  inhibition: Dose-dependent effect
[7]
  Activity: Non-toxic
